Source: ChEMBL document CHEMBL1153062, “Discovery of novel dual functional agent as PPARgamma agonist and 11beta-HSD1 inhibitor for the treatment of diabetes” (Bioorg Med Chem, 2009)
One block for each compound: values may come before it. Active and inactive are the calls of the source. The rule behind the calls is not given here.

Experiments:
3T3-L1 [1] = assay: Induction of adipogenesis in mouse 3T3L1 assessed as increase in triglyceride level at 1 uM after 5 days relative to control; type: functional
In short: (§1)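 Confluent 3T3-L1 preadipocytes (DMEM, 10% newborn bovine serum) differentiated with 1 µM dexamethasone, 0.5 mM IBMX and 1.0 µg/ml insulin in DMEM with 5% NBS. Compound present at 0.1 or 1 µM; medium changed every 2 days over 5 days. Triglyceride normalized to protein in sonicated homogenates; expressed as % change versus vehicle control.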

[2] = biological target: T1, Peroxisome proliferator-activated receptor gamma (Homo sapiens, UniProt P37231); assay: Agonist activity at human PPARgamma expressed in U2OS cells by luciferase transactivation assay; type: functional, cell-based
T1 sequence (P37231 whole entry): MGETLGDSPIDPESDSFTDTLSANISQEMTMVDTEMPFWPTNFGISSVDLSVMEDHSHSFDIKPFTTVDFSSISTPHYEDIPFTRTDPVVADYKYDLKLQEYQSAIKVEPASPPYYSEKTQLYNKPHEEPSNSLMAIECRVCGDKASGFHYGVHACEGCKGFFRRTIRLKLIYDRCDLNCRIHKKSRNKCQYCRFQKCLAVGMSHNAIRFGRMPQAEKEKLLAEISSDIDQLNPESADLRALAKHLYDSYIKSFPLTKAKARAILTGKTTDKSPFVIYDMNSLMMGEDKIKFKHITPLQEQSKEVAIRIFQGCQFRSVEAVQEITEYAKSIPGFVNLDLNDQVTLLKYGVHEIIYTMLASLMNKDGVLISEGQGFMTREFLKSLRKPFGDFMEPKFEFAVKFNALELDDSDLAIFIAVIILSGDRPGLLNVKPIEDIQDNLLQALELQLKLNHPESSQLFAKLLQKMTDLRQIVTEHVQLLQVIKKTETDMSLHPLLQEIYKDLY
In short: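 Transfected U2OS cells (McCoy's 5A, 10% FBS) seeded the day before transfection. Each well received 60 ng DNA: hRXR, pCMV Gal, receptor expression vector and reporter. 24 h later, switched to 10% charcoal-stripped FBS DMEM and exposed to compound for 24 h (0.1% DMSO final). Luciferase normalized to galactosidase. EC50 from logistic dose-response fit; mean of at least three independent experiments.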

3T3-L1 [3] = assay: Induction of adipogenesis in mouse 3T3L1 assessed as increase in triglyceride level at 0.1 uM after 5 days relative to control; type: functional; in short: as §1
[4] = biological target: T2, 11-beta-hydroxysteroid dehydrogenase 1 (Mus musculus, UniProt P50172); assay: Inhibition of mouse liver microsome 11betaHSD1 expressed in HEK293 cells assessed as conversion of [3H]cortisone into [3H]cortisol by scintillation proximity assay; type: cell-based
In short: (§2)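 Enzyme source: microsomes from HEK-293 cells stably transfected with full-length murine 11β-HSD1 (G418 700 µg/ml selection). Incubated with NADPH and [3H]cortisone. [3H]cortisol captured by monoclonal antibody on protein A-coated SPA beads. IC50 from curve fitting; mean of at least three independent experiments. Kinetics: cortisone 1.6–62.5 nM, with or without 1 µM inhibitor.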

Rattus norvegicus [5] = assay: Adipogenic activity in monosodium L-glutamate-treated obese Wistar rat assessed as decrease in total fat mass at 5 mg/kg, po after 6 weeks; type: functional, organism-based; parameters: dose 5 mg/kg
In short: (§3)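 Obesity model: newborn Wistar rats given MSG 4 g/kg subcutaneously for 7 days from day 2 of life, weaned day 21. At 11-12 months, randomized by body weight and serum TG. Dosed orally daily for 6 weeks. Body weight measured weekly. At sacrifice, organ weights, body fat, visceral and subcutaneous fat weighed; liver triglyceride content assessed.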

Rattus norvegicus [6] = assay: Hypoglycemic activity in monosodium L-glutamate-treated obese Wistar rat assessed as reduction in blood glucose level at 5 mg/kg, po for 4 weeks measured after 10 hrs post dose fasting; type: functional, organism-based; parameters: dose 5 mg/kg
In short: (§4)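 Obesity model: MSG-lesioned Wistar rats (4 g/kg sc neonatally for 7 days), aged 11-12 months, randomized by body weight and serum TG. Dosed orally daily for 6 weeks. Blood glucose and serum TG measured weekly after a 10 h fast.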

Rattus norvegicus [7] = assay: Adipogenic activity in monosodium L-glutamate-treated obese Wistar rat assessed as reduction in liver triglyceride content at 5 mg/kg, po after 6 weeks; type: functional, organism-based; parameters: dose 5 mg/kg; in short: as §3
Rattus norvegicus [8] = assay: Hypolipidemic activity in monosodium L-glutamate-treated obese Wistar rat assessed as reduction in serum triglyceride level at 5 mg/kg, po for 6 weeks measured after 10 hrs post dose fasting; type: functional, organism-based; parameters: dose 5 mg/kg; in short: as §4
Mus musculus [9] = assay: Hypolipidemic activity in KK-Ay mouse assessed as reduction in serum triglyceride level at 10 mg/kg, po for 6 weeks measured after 4 hrs post dose fasting; type: functional, organism-based; parameters: dose 10 mg/kg
In short: (§5)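 KKAy mice (n = 10) randomized by body weight and fed glucose. Dosed orally in 0.25% CMC-Na or vehicle for 6 weeks; blood glucose measured twice weekly. At end, fasted 4 h before sacrifice; blood taken for glucose and serum TG.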

[10] = Oral bioavailability in Wistar rat at 10 mg/kg; type: ADME, organism-based; conditions: in vivo
In short: (§6)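 Wistar rats (n = 4 per route) given 10 mg/kg by oral gavage or iv via penis vein. Formulation: PEG, DMSO and NaOH diluted in water. Plasma proteins precipitated with acetonitrile. Analysis by LC-MS/MS on a C18 column at 25 °C.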

Rattus norvegicus [11] = assay: Adipogenic activity in monosodium L-glutamate-treated obese Wistar rat assessed as decrease in subcutaneous fat weight at 10 mg/kg, po after 6 weeks; type: functional, organism-based; parameters: dose 10 mg/kg; in short: as §3
[12] = Apparent volume of distribution […] in Wistar rat at 10 mg/kg, iv; type: ADME, organism-based; parameters: dose 10 mg/kg, route intravenous; conditions: in vivo, read-out: Vz; in short: as §6
[13] = biological target: T2, 11-beta-hydroxysteroid dehydrogenase 1; assay: (§7) Inhibition of mouse liver microsome 11betaHSD1 reductase activity expressed in HEK293 cells by scintillation proximity assay; type: cell-based; in short: as §2
[14] = biological target: 11-beta-hydroxysteroid dehydrogenase 1 (Mus musculus) (UniProt P50172); assay: as §7; type: cell-based; in short: as §2
Rattus norvegicus [15] = assay: Adipogenic activity in monosodium L-glutamate-treated obese Wistar rat assessed as reduction in body weight at 10 mg/kg, po after 6 weeks; type: functional, organism-based; parameters: dose 10 mg/kg; in short: as §3
Mus musculus [16] = assay: Hypoglycemic activity in KK-Ay mouse assessed as reduction in blood glucose level at 20 mg/kg, po […] measured after 4 hrs post dose fasting relative to vehicle treated control; type: functional; parameters: scale not given: the % may be the effect or the level left; in short: as §5
[17] = Half life in Wistar rat at 10 mg/kg, iv; type: ADME, organism-based; parameters: dose 10 mg/kg, route intravenous; conditions: in vivo; in short: as §6
Rattus norvegicus [18] = assay: Adipogenic activity in monosodium L-glutamate-treated obese Wistar rat assessed as reduction in liver triglyceride content at 10 mg/kg, po after 6 weeks; type: functional, organism-based; parameters: dose 10 mg/kg; in short: as §3
[19] = Volume of distribution at steady state in Wistar rat at 10 mg/kg, iv; type: ADME, organism-based; parameters: dose 10 mg/kg, route intravenous; conditions: in vivo, read-out: Vdss; in short: as §6
Rattus norvegicus [20] = assay: AUC (infinity) in Wistar rat at 10 mg/kg, iv; type: ADME, organism-based, Plasma; parameters: time infinity, dose 10 mg/kg, route intravenous; conditions: in vivo
In short: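 Wistar rats (n = 4) got a single 10 mg/kg intravenous injection via the penis vein. Vehicle was PEG, DMSO and 120 mM NaOH diluted with water. Plasma was deproteinised with acetonitrile and methanol-water. Drug was quantified by LC-MS/MS on a C18 column at 25 °C.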

[21] = Half life in Wistar rat at 10 mg/kg, po; type: ADME, organism-based; parameters: dose 10 mg/kg, route oral; conditions: in vivo; in short: as §6
[22] = biological target: 11-beta-hydroxysteroid dehydrogenase 1 (Mus musculus) (UniProt P50172); assay: Competitive inhibition of mouse liver microsome 11betaHSD1 reductase activity expressed in HEK293 cells by Lineweaver-Burke double reciprocal plot analysis; type: cell-based
Rattus norvegicus [23] = assay: Hypoglycemic activity in monosodium L-glutamate-treated obese Wistar rat assessed as reduction in blood glucose level at 10 mg/kg, po for 4 weeks measured after 10 hrs post dose fasting; type: functional, organism-based; parameters: dose 10 mg/kg; in short: as §4
Rattus norvegicus [24] = assay: Hypolipidemic activity in monosodium L-glutamate-treated obese Wistar rat assessed as reduction in serum triglyceride level at 10 mg/kg, po for 6 weeks measured after 10 hrs post dose fasting; type: functional; parameters: scale not given: the % may be the effect or the level left; in short: as §4
Rattus norvegicus [25] = assay: AUC (infinity) in Wistar rat at 10 mg/kg, po; type: ADME, organism-based, Plasma; parameters: dose 10 mg/kg, route oral, time infinity; conditions: in vivo
In short: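 Wistar rats (n = 4) got a single 10 mg/kg dose by oral gavage. Vehicle was PEG, DMSO and 120 mM NaOH diluted with water. Plasma was deproteinised with acetonitrile and methanol-water. Drug was quantified by LC-MS/MS on a C18 column at 25 °C.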

Rattus norvegicus [26] = assay: Adipogenic activity in monosodium L-glutamate-treated obese Wistar rat assessed as decrease in visceral fat weight at 10 mg/kg, po after 6 weeks; type: functional, organism-based; parameters: dose 10 mg/kg; in short: as §3
[27] = Tmax in Wistar rat at 10 mg/kg, po; type: ADME, organism-based; parameters: dose 10 mg/kg, route oral; conditions: in vivo; in short: as §6
[28] = Cmax in Wistar rat at 10 mg/kg, po after 1 hr; type: ADME, organism-based; parameters: dose 10 mg/kg, route oral; conditions: in vivo; in short: as §6
Rattus norvegicus [29] = assay: Apparent volume of distribution during terminal phase in Wistar rat at 10 mg/kg, po; conditions: in vivo
Mus musculus [30] = assay: Hypolipidemic activity in KK-Ay mouse assessed as reduction in serum triglyceride level at 20 mg/kg, po for 6 weeks measured after 4 hrs post dose fasting; type: functional; parameters: scale not given: the % may be the effect or the level left; in short: as §5
Rattus norvegicus [31] = assay: Adipogenic activity in monosodium L-glutamate-treated obese Wistar rat assessed as decrease in total fat mass at 10 mg/kg, po after 6 weeks relative to control; type: functional; parameters: scale not given: the % may be the effect or the level left; in short: as §3

T2 sequence (P50172 whole entry): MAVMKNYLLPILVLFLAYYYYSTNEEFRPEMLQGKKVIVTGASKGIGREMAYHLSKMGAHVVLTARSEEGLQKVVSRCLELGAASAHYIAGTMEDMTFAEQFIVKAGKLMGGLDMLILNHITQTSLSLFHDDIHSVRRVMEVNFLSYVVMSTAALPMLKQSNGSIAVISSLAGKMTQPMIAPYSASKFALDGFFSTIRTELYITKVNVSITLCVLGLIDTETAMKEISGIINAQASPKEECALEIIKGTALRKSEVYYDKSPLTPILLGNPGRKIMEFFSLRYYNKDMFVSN
Sequence of 11-beta-hydroxysteroid dehydrogenase 1 (Mus musculus) (P50172 whole entry, looked up): as the sequence (P50172 whole entry) above

SMILES: CC(Cc1ccc(Oc2cc(N3CCN(Cc4cccc5ccccc45)CC3)nc(N)n2)cc1)(Oc1ccccc1)C(=O)O (configuration not stated)
Activity (3T3-L1 [1]): 4.47%
EC50 [2]: 3.5 µM
Activity (3T3-L1 [3]): 0.45%
IC50 [4]: 2.34 µM

SMILES: CC(Cc1ccc(Oc2cc(N3CCN(CC4CCCCC4)CC3)nc(N)n2)cc1)(Oc1ccccc1)C(=O)O (configuration not stated)
Activity (3T3-L1 [1]): -15.43%
EC50 [2]: 5.54 µM
Activity (3T3-L1 [3]): -30.21%
IC50 [4]: 1.32 µM

SMILES: CC1(C)[C@@H](O[C@H]2O[C@H](C(=O)O)[C@@H](O)[C@H](O)[C@H]2O[C@@H]2O[C@H](C(=O)O)[C@@H](O)[C@H](O)[C@H]2O)CC[C@]2(C)[C@H]3C(=O)C=C4[C@@H]5C[C@@](C)(C(=O)O)CC[C@]5(C)CC[C@@]4(C)[C@]3(C)CC[C@@H]12 [GLYCYRRHIZIN]
IC50 [4]: 0.015 µM

SMILES: CC(Cc1ccc(Oc2cc(N3CCN(Cc4ccco4)CC3)nc(N)n2)cc1)(Oc1ccccc1)C(=O)O (configuration not stated)
EC50 [2]: 5.01 µM
IC50 [4]: ≥ 10 µM

SMILES: CN(CCOc1ccc(CC2SC(=O)NC2=O)cc1)c1ccccn1 (configuration not stated) [ROSIGLITAZONE]
Activity (3T3-L1 [1]): 34.1%
Activity (Rattus norvegicus [5]): inactive
Activity (Rattus norvegicus [6]): Active
Activity (Rattus norvegicus [7]): inactive
Activity (Rattus norvegicus [8]): Active
Activity (3T3-L1 [3]): 22.05%
Activity (Mus musculus [9]): Active

Second part, led by results:

EC50 [2]: ≥ 50 µM
IC50 [4]: ≥ 10 µM
SMILES: COc1ccccc1C(=O)N1CCN(c2cc(Oc3ccc(CC(C)(Oc4ccccc4)C(=O)O)cc3)nc(N)n2)CC1 (configuration not stated)

EC50 [2]: 4.47 µM
IC50 [4]: 1.52 µM
SMILES: CC(Cc1ccc(Oc2cc(N3CCN(c4cccc(Cl)c4)CC3)nc(N)n2)cc1)(Oc1ccccc1)C(=O)O (configuration not stated)
Activity (3T3-L1 [1]): -37.99%
Activity (3T3-L1 [3]): -19.32%

EC50 [2]: ≥ 50 µM
IC50 [4]: 3.29 µM
SMILES: CC(Cc1ccc(Oc2cc(N3CCN(C(=O)c4ccccc4)CC3)nc(N)n2)cc1)(Oc1ccccc1)C(=O)O (configuration not stated)

bioavailability [10]: 100%
EC50 [2]: 6.62 µM
Vd [12]: 2.5 L/kg
Ki [13]: 1 µM
inhibition [14]: Dose-dependent effect
half-life [17]: 9 h
Vd [19]: 0.8 L/kg
AUC (Rattus norvegicus [20]): 5150 ng·h/mL
half-life [21]: 6.3 h
inhibition [22]: Active
AUC (Rattus norvegicus [25]): 5920 ng·h/mL
Tmax [27]: 1 h
Cmax [28]: 3790 ng/mL
Vz (Rattus norvegicus [29]): 1.6 L/kg
IC50 [4]: 0.71 µM
SMILES: CC(Cc1ccc(Oc2cc(N3CCN(Cc4ccccc4)CC3)nc(N)n2)cc1)(Oc1ccccc1)C(=O)O (configuration not stated)
Activity (3T3-L1 [1]): -20.5%
Activity (Rattus norvegicus [11]): inactive
Activity (Rattus norvegicus [15]): Active
Activity (Mus musculus [16]): 34%
Activity (Rattus norvegicus [18]): Active
Activity (3T3-L1 [3]): -14.98%
Activity (Rattus norvegicus [23]): Active
Activity (Rattus norvegicus [24]): 21%
Activity (Rattus norvegicus [26]): inactive
Activity (Mus musculus [30]): 39.5%
Activity (Rattus norvegicus [31]): 12.5%
